Compound activity from PubChem.
Rows were chosen to be rich in hits. Some 2.3% of all compounds tested hit in one or more screens of this group.
Pemphigus Ab inh: inhibitors of pemphigus antibody binding to DSG3, primary screen, biochemical, bead-based, flow cytometry, scFv-GFP; Desmoglein-3 (Homo sapiens), P32926; DSG3-coupled beads, scFv-anti-DSG3-GFP binding; stronger effect = lower value; binding (percent of control), % at 10 µM; 0.48% of 310,000 active; AID 588358, 2011;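 active means binding more than 3 SD below its plate's average and above zero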;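 further: hits lower antibody fragment binding to DSG3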
Target sequence (P32926 whole entry, looked up, the tested form may be a part): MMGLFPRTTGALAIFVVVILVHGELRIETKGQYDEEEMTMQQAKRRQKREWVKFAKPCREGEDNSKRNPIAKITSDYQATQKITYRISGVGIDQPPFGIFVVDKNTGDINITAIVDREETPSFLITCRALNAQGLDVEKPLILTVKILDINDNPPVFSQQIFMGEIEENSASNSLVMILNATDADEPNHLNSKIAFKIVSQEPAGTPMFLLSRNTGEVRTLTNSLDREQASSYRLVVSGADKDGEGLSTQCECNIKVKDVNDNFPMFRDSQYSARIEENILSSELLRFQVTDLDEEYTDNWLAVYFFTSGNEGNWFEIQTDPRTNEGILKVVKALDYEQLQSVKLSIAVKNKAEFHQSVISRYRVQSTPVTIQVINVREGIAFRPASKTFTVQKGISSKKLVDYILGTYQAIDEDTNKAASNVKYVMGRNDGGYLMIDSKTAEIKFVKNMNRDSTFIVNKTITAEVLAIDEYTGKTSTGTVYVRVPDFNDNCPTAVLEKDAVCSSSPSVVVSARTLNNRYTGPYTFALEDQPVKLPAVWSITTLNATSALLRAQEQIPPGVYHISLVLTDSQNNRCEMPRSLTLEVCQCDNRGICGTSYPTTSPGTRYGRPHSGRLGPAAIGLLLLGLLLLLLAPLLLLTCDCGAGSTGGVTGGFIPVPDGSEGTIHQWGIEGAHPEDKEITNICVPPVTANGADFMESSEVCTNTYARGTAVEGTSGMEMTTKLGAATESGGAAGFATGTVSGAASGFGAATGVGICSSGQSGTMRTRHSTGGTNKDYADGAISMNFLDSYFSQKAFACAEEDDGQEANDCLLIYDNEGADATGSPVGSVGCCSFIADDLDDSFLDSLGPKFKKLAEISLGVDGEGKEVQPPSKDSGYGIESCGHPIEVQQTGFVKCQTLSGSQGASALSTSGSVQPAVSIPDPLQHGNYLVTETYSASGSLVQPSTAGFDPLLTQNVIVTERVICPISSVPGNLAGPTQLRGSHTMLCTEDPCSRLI
MCL1-BIM inh: inhibitors of MCL1 binding to BIM-BH3, primary screen, biochemical, fluorescence polarization; Induced myeloid leukemia cell differentiation protein Mcl-1 (Homo sapiens), Q07820; GST-MCL1 / FITC-Bim-BH3 fluorescence polarization; inhibition, % at 10.9 µM; 0.68% of 320,000 active; AID 2057, 2009;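 active means inhibition above the mean inhibition of all tested compounds plus 3 SD, set per campaign, cut at about 40% in these data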;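 further: 0% = DMSO wells and 100% = unlabeled Bim-BH3 peptide control; higher means more loss of mP so more displacement of Bim peptide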
Mcl-1 Bim block: inhibitors of Bim peptide binding to Mcl-1, primary screen, biochemical, bead-based flow cytometry, multiplex. Bim peptide-Mcl-1 binding. Induced myeloid leukemia cell differentiation protein Mcl-1 (Homo sapiens), Q07820. inhibition, % at 10 µM. 0.1% of 190,000 active; in the data active means inhibition above about 40%;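 further: 0% = no compound tracer wells and 100% = peptide blocker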
T cell HTS: modulators of CD8 T cell-vesicle binding, primary screen, mouse 2C CD8+ T cells, flow cytometry; 2C CD8+ T cell-vesicle binding; stronger effect = lower value; response (vesicle binding), % at 7 µM; 0.068% of 330,000 active; AID 2052, 2009;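 active means response, share of CD8 T cells binding vesicles, and their 90th percentile fluorescence all below set limits, cut at about 80% in these data, passing the limit was not always enough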;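 further: values below 100% mean blocked vesicle binding to the CD8+ T cells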
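Assay system – 2C mouse CD8+ T cells · Also added – QL9-loaded Drosophila micro-vesicles · Timing – Cell–vesicle co-incubation 1.5 h at 37 °C, staining 20 min on ice · Signal – flow cytometry of vesicle-bound cells · Measure – percent CD8+ FL2 mean versus row control · Controls – Peptide-free naked vesicles (low) and QL9 vesicles with 0.7% DMSO vehicle (high)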
Mcl1-Bid inh: Mcl-1/Bid binding inhibitors, primary screen, biochemical, TR-FRET, 1536-well | Induced myeloid leukemia cell differentiation protein Mcl-1 (Homo sapiens), Q07820 | TR-FRET Mcl-1/Bid-Dy647 peptide binding | inhibition, % at 21.7 µM | 0.97% of 220,000 active | AID 1021, 2008;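 active means compounds that cut the binding signal by more than half at the single screening dose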;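 further: His-tagged Mcl-1 with europium anti-His antibody binding Bid BH3 peptide; 0% = Mcl-1 plus peptide wells and 100% = peptide-only wells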
Mcl1-Noxa inh: Mcl-1/Noxa binding inhibitors, primary screen, biochemical, TR-FRET, 1536-well | Induced myeloid leukemia cell differentiation protein Mcl-1 (Homo sapiens), Q07820 | TR-FRET Mcl-1/Noxa peptide binding, 2 h | inhibition, % at 21.7 µM | 1.5% of 220,000 active | AID 1022, 2008;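 active means compounds that cut the protein-peptide binding signal by more than 50% relative to plate controls in a single-dose test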;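 further: His-tagged Mcl-1 with rhodamine Noxa BH3 peptide and terbium anti-His antibody; 0% = Mcl-1 plus Noxa peptide wells and 100% = peptide-only wells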
BCLXL inh confirm: Bcl-xL inhibitors blocking Bim BH3 binding, confirmation, counter-screen for MCL1 inhibitor project, biochemical, fluorescence polarization; shares compounds with MCL1-BIM inh; GST-Bcl-xL / FITC-Bim BH3 peptide FP binding; inhibition, % at 10.9 µM; 54% of 1,700 active; AID 2166, 2009;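 active means inhibition above a cutoff equal to the mean inhibition of all tested compounds plus 3 SD, cut at about 30% in these data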;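 further: 0% = DMSO wells and 100% = unlabeled Bim BH3 control peptide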
MCL1 inh confirm: inhibitors of MCL1 binding to BIM-BH3, confirmation, biochemical, fluorescence polarization, triplicate. GST-MCL1 / FITC-Bim-BH3 fluorescence polarization. inhibition, % at 10.9 µM. 61% of 1,700 active. AID 2168, 2009. shares compounds with MCL1-BIM inh;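 active means inhibition above the average of all tested compounds plus 3 SD, cut at about 40% in these data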;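 further: 0% = DMSO wells and 100% = unlabeled Bim-BH3 control peptide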
* = called active by the depositor; x = no result shown; + = active, no number.

SMILES	Pemphigus Ab inh	MCL1-BIM inh	Mcl-1 Bim block	T cell HTS	Mcl1-Bid inh	Mcl1-Noxa inh	BCLXL inh confirm	MCL1 inh confirm
O=C(CN1C(=O)C2C3CCC(C3)C2C1=O)NCc1ccco1 (stereo not given)	102	53*	4	279	-31	9	7	9
Fc1ccc(NCc2cccnc2)cc1F	200	71*	-1	258	33	15	70*	91*
Cc1ccc2nc3c(cc(C(=O)NCc4ccco4)c(=N)n3Cc3ccco3)c(=O)n2c1	103	58*	-1	150	-31	22	13	7
CN1CC[C@@H]2C(=O)N3CCc4ccc(-c5ccc6c(c5)OCO6)cc4[C@@H]3C[C@@H]21	114	x	x	x	x	x	x	x
COc1cc(-c2noc(CCC(=O)NC3CCCC3)n2)cc(OC)c1OC	x	-4	x	197	x	x	x	x
Cc1ccc(S(=O)(=O)N2CCCCC2CCNC(=O)C(=O)Nc2ccccc2F)cc1 (stereo not given)	112	-1	x	399	x	x	x	x
O=C(CSc1nc2ccccc2c(=O)n1-c1ccccc1)N/N=C/C=C/c1ccccc1[N+](=O)[O-]	91	0	-1	357	15	2	x	x
N#C/C(=C\c1cccs1)C(=O)Nc1ccccn1	98	57*	x	219	-10	18	49*	71*
Nc1ccc2nc3c(=O)n(C4CCCCC4)c(=O)[nH]c3nc2c1	105	+	x	382	-91	-124	191*	+
CC(C)c1ccc(N2C(=O)/C(=C/N(C)C)SC2=S)cc1	105	+	x	214	-8	-11	+	+
CC(C)(C)OC(=O)N/N=C/c1cc(N=Nc2ccccc2)ccc1O	93	3	-6	246	-4	5	x	x
CCCC/C(C)=N/NC(=O)Nc1ccccc1	108	1	0	178	-3	0	x	x
O=C(Nc1ccc2ccccc2c1)c1cn(-c2ccccc2)nc1-c1cccs1	98	-3	-2	643	-13	-34	x	x
CN(C)CCOC1c2ccccc2CCc2ccc3ccccc3c21 (stereo not given)	115	2	x	357	x	x	x	x
CCn1cc(C(=O)NCCCN2CCCC(C)C2)c(=O)c2cc(S(=O)(=O)N(C)C3CCCCC3)ccc21 (stereo not given)	108	6	x	284	x	x	x	x
O=S1(=O)N=C(N(CCO)/N=C/c2ccc(Cl)cc2)c2ccccc21	94	5	x	550	x	x	x	x
Cc1ccccc1NC(=O)CN1C(=O)S/C(=C\c2cccn2-c2cccc(C(=O)O)c2)C1=O	108	-5	-4	504	-21	16	x	x
CCCN(CCC)C(=O)c1ccc2c(c1)N(CC)C(=O)c1ccccc1S2(=O)=O	99	127*	x	192	x	x	8	5
O=C(CCNC(=O)N1CC(=O)Nc2ccccc21)NCc1cccc(C(F)(F)F)c1	97	x	x	x	x	x	x	x
Cc1ccc(/C=C2/NC(=O)N(Cc3ccc(Br)cc3)C2=O)o1	100	46*	-1	325	-15	19	-2	21
CCOC(=O)COc1ccc(/C=C2/C(=O)NN(c3ccc(F)cc3)C2=O)cc1OC	113	5	x	291	x	x	x	x
COc1ccccc1CNC(=O)CSc1nnc2c(n1)[nH]c1ccc(F)cc12	103	1	x	330	x	x	x	x
O=c1oc2ccccc2c2oc3cc(O)c(O)cc3c12	99	71*	x	564	-95	98*	34*	74*
COc1ccc(NC(=O)c2cc(S(=O)(=O)N3CCCC3)c[nH]2)cc1	102	108*	x	456	x	x	13	10
O=C(N/N=C/c1cc2c3c(c1O)CCCN3CCC2)c1ccccc1O	120	x	21	x	-54	14	x	x
SMILES	Pemphigus Ab inh	MCL1-BIM inh	Mcl-1 Bim block	T cell HTS	Mcl1-Bid inh	Mcl1-Noxa inh	BCLXL inh confirm	MCL1 inh confirm
Cc1ccc(/C=C2\SC(=S)N(/N=C/c3cc([N+](=O)[O-])ccc3O)C2=O)o1	84	66*	1	189	-21	91*	31*	61*
N#CC12C(N)=NC3(OCCO3)C1(C#N)C1=C(CCC1)NC2c1ccccc1 (stereo not given)	98	64*	-1	318	-32	5	18	24
CSc1nnc(N2C(=O)C(O)=C(C(=O)c3ccco3)C2c2ccccc2)s1 (stereo not given)	108	53*	x	377	x	x	54*	70*
COCCN(C(=O)CSc1nnc(-c2ccccc2F)o1)c1c(N)n(CC(C)C)c(=O)[nH]c1=O	107	-3	x	904	x	x	x	x
CCN1CCc2c(sc(NC(=O)Nc3ccc(Cl)c(Cl)c3)c2C(N)=O)C1	86	87*	-3	563	2	44	54*	56*
O=c1[nH]c(C(Cl)Cl)nc2sc3c(c12)CCN(Cc1ccccc1)C3	130	102*	3	397	4	94*	56*	78*
CCOCCCNC(=S)N1CCN(c2nc(-c3ccc(F)cc3)cs2)CC1	89	5	x	1000	x	x	x	x
Clc1ccc(Cn2ncc3c(N4CCCC4)ncnc32)cc1	103	-9	1	348	4	7	x	x
c1coc(-c2nnc(-c3ccco3)nn2)c1	97	75*	x	451	x	x	39*	68*
CCc1nn(C(CC)C(=O)NCc2cccc(OC)c2OC)c(=O)c2cc3occc3n12 (stereo not given)	96	0	x	180	x	x	x	x
O=C(C1=C(O)C(=O)N(c2nccs2)C1c1ccccc1)c1cc2ccccc2o1 (stereo not given)	164	+	x	190	19	-3	177*	+
O=C(Cc1ccc(NC(=O)C2CCN(C(=O)C3CC3)CC2)cc1)Nc1cccc(C(=O)N2CCCCC2)c1	95	x	x	x	x	x	x	x
CC1CCc2nn(CC(=O)Nc3ccc(F)cc3F)cc2C1 (stereo not given)	107	5	-4	623	-5	-1	x	x
CCN(CC)C(=O)CSc1nnc2nnc3cc(Cl)ccc3n12	109	88*	x	618	5	4	65*	79*
CCOC(=O)CN1C(=O)S/C(=C/c2ccc(OC)c([N+](=O)[O-])c2)C1=O	93	3	18	286	-5	13	x	x
CC(C)=CCc1c(O)c(CC=C(C)C)c2c(c1O)-c1cc(O)c(O)cc1CC2	x	55*	x	484	x	x	41*	76*
